Assay results taken from ChEMBL document CHEMBL1154780, “Synthesis of new linear guanidines and macrocyclic amidinourea derivatives endowed with high antifungal activity against Candida spp. and Aspergillus spp” (J Med Chem, 2009).
In brackets after ≈: the same amount, converted by molar mass.

How the values were obtained:
[1] = Cytotoxicity against human lymphocytes at 40 uM; type: cell-based; conditions: lymphocyte
How it was run: (§1)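 Human lymphocytes exposed to compound at concentrations between 0 and 50 μM, at both 25 and 37 °C; read-out is percent cell viability.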

[2] = tested on: Candida albicans; experiment: Anticandidal activity against Candida albicans 15T after 24 hrs by spectrophotometry; type: functional
[3] = tested on: Pichia kudriavzevii; experiment: Anticandidal activity against Candida krusei ATCC 14243 after 24 hrs by spectrophotometry; type: functional; conditions: ATCC 14243, 24 h
[4] = tested on: Candida albicans; experiment: Anticandidal activity against Candida albicans ATCC 60193 after 24 hrs by spectrophotometry; type: functional; conditions: ATCC 60193, 24 h
[5] = tested on: Aspergillus versicolor; experiment: Antifungal activity against Aspergillus versicolor isolated from patient skin after 48 hrs by broth microdilution method; type: functional
[6] = tested on: Aspergillus niger; experiment: Antifungal activity against Aspergillus niger isolated from patient sputum after 48 hrs by broth microdilution method; type: functional
[7] = tested on: Aspergillus fumigatus; experiment: Antifungal activity against Aspergillus fumigatus isolated from patient sputum after 48 hrs by broth microdilution method; type: functional
[8] = tested on: Aspergillus versicolor; experiment: Antifungal activity against Aspergillus versicolor isolated from patient sputum after 48 hrs by broth microdilution method; type: functional
[9] = tested on: Aspergillus flavus; experiment: Antifungal activity against Aspergillus flavus isolated from patient sputum after 48 hrs by broth microdilution method; type: functional
[10] = tested on: Candida parapsilosis; experiment: Anticandidal activity against Candida parapsilosis ATCC 34136 after 24 hrs by spectrophotometry; type: functional; conditions: Lodderomyces parapsilosis, ATCC 34136, 24 h
[11] = tested on: Aspergillus niger; experiment: Antifungal activity against Aspergillus niger isolated from patient nasal swab after 48 hrs by broth microdilution method; type: functional
[12] = tested on: Aspergillus terreus; experiment: Antifungal activity against Aspergillus terreus isolated from patient bronchoalveolar lavage fluid after 48 hrs by broth microdilution method; type: functional; conditions: Lung
[13] = tested on: Candida albicans; experiment: Anticandidal activity against Candida albicans 4T after 24 hrs by spectrophotometry; type: functional
[14] = tested on: Nakaseomyces glabratus; experiment: Anticandidal activity against Candida glabrata 70E after 24 hrs by spectrophotometry; type: functional
[15] = Cytotoxicity against human lymphocytes at 50 uM; type: cell-based; conditions: lymphocyte; how it was run: as §1
[16] = Therapeutic index, ratio of drug level reducing 50% viability of human lymphocytes at 25 degC to MIC50 for Candida sp.
[17] = tested on: Candida parapsilosis; experiment: Anticandidal activity against Candida parapsilosis 64E after 24 hrs by spectrophotometry; type: functional; conditions: Lodderomyces parapsilosis
[18] = Cytotoxicity against human lymphocytes assessed as cell viability up to 30 uM; type: cell-based, Lymphocyte; conditions: read-out: Activity; how it was run: as §1
[19] = tested on: Aspergillus fumigatus; experiment: Antifungal activity against Aspergillus fumigatus isolated from patient bronchoalveolar lavage fluid after 48 hrs by broth microdilution method; type: functional; conditions: Lung
[20] = tested on: Candida albicans; experiment: Anticandidal activity against Candida albicans 53T after 24 hrs by spectrophotometry; type: functional
[21] = tested on: Candida tropicalis; experiment: Anticandidal activity against Candida tropicalis 86E after 24 hrs by spectrophotometry; type: functional
[22] = Therapeutic index, ratio of drug level reducing 50% viability of human lymphocytes at 37 degC to MIC50 for Candida sp.
How it was run: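 Index is the lymphocyte concentration giving 50% viability at 37 °C divided by MIC50 for each Candida species; lymphocytes were exposed to 0–50 μM.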

[23] = tested on: Pichia kudriavzevii; experiment: Anticandidal activity against Candida krusei 193T after 24 hrs by spectrophotometry; type: functional
[24] = tested on: Candida parapsilosis; experiment: Anticandidal activity against Candida parapsilosis 81E after 24 hrs by spectrophotometry; type: functional; conditions: Lodderomyces parapsilosis

| SMILES | MIC [2] [µM] | MIC [3] [µM] | MIC [4] [µM] | MIC [5] [µM] | MIC [6] [µM] | MIC [7] [µM] | MIC [8] [µM] | MIC [9] [µM] | MIC [10] [µM] | MIC [11] [µM] | MIC [12] [µM] | MIC [13] [µM] | MIC [14] [µM] | MIC [17] [µM] | MIC [19] [µM] | MIC [20] [µM] | MIC [21] [µM] | MIC [23] [µM] | MIC [24] [µM] | further results |
| --- | --- | --- | --- | --- | --- | --- | --- | --- | --- | --- | --- | --- | --- | --- | --- | --- | --- | --- | --- | --- |
| CC(C)=CCNC(=N)NCCCCCCCCNCCCCCCCCNC(=N)NCC=C(C)C | > 80 | 40 (≈ 19.7 µg/mL) | > 80 | – | – | – | – | – | > 80 | – | – | 80 (≈ 39.3 µg/mL) | > 80 | > 80 | – | 80 (≈ 39.3 µg/mL) | > 80 | 80 (≈ 39.3 µg/mL) | > 80 | – |
| C[C@@H]1[C@H](O)[C@@H](C)/C=C/C=C/C=C/C=C/C=C/C=C/C=C/[C@H](O[C@@H]2O[C@H](C)[C@@H](O)[C@H](N)[C@@H]2O)C[C@@H]2O[C@](O)(C[C@@H](O)C[C@@H](O)[C@H](O)CC[C@@H](O)C[C@@H](O)CC(=O)O[C@H]1C)C[C@H](O)[C@H]2C(=O)O [AMPHOTERICIN B] | – | – | – | 0.135 (≈ 0.125 µg/mL) | 0.27 (≈ 0.25 µg/mL) | 0.135 (≈ 0.125 µg/mL) | 0.54 (≈ 0.499 µg/mL) | 2.1 (≈ 1.94 µg/mL) | – | 0.135 (≈ 0.125 µg/mL) | 1 (≈ 0.924 µg/mL) | – | – | – | 0.27 (≈ 0.25 µg/mL) | – | – | – | – | – |
| CCC(C)n1ncn(-c2ccc(N3CCN(c4ccc(OCC5COC(Cn6cncn6)(c6ccc(Cl)cc6Cl)O5)cc4)CC3)cc2)c1=O (centres undefined) [ITRACONAZOLE] | – | – | – | 0.35 (≈ 0.247 µg/mL) | 0.35 (≈ 0.247 µg/mL) | 0.35 (≈ 0.247 µg/mL) | 0.02 (≈ 0.0141 µg/mL) | 0.04 (≈ 0.0282 µg/mL) | – | 0.35 (≈ 0.247 µg/mL) | 0.35 (≈ 0.247 µg/mL) | – | – | – | 0.04 (≈ 0.0282 µg/mL) | – | – | – | – | – |

More lines, main results first:

| MIC [2] [µM] | MIC [3] [µM] | MIC [4] [µM] | MIC [5] [µM] | MIC [6] [µM] | MIC [7] [µM] | MIC [8] [µM] | MIC [9] [µM] | MIC [10] [µM] | MIC [11] [µM] | MIC [12] [µM] | MIC [13] [µM] | MIC [14] [µM] | MIC [17] [µM] | MIC [19] [µM] | MIC [20] [µM] | MIC [21] [µM] | MIC [23] [µM] | MIC [24] [µM] | SMILES | further results |
| --- | --- | --- | --- | --- | --- | --- | --- | --- | --- | --- | --- | --- | --- | --- | --- | --- | --- | --- | --- | --- |
| 1.25 (≈ 0.545 µg/mL) | 5 (≈ 2.18 µg/mL) | 2.5 (≈ 1.09 µg/mL) | 4 (≈ 1.74 µg/mL) | 18 (≈ 7.84 µg/mL) | 73 (≈ 31.8 µg/mL) | 18 (≈ 7.84 µg/mL) | 36 (≈ 15.7 µg/mL) | 5 (≈ 2.18 µg/mL) | 18 (≈ 7.84 µg/mL) | 73 (≈ 31.8 µg/mL) | 1.25 (≈ 0.545 µg/mL) | 20 (≈ 8.71 µg/mL) | 5 (≈ 2.18 µg/mL) | 36 (≈ 15.7 µg/mL) | 2.5 (≈ 1.09 µg/mL) | 1.25 (≈ 0.545 µg/mL) | 5 (≈ 2.18 µg/mL) | 5 (≈ 2.18 µg/mL) | C/C=C/CNC(=N)NCCCCCCCCN1CCCCCCCCNC(=N)NC1=O | Activity [1]: 78%; Activity [15]: 43%; Ratio [16]: 2.4; viability [18]: 100%; Ratio [22]: 1.9 |
| 2.5 (≈ 1.05 µg/mL) | 80 (≈ 33.6 µg/mL) | 2.5 (≈ 1.05 µg/mL) | – | – | – | – | – | 40 (≈ 16.8 µg/mL) | – | – | 80 (≈ 33.6 µg/mL) | 80 (≈ 33.6 µg/mL) | 40 (≈ 16.8 µg/mL) | – | 5 (≈ 2.1 µg/mL) | 5 (≈ 2.1 µg/mL) | 40 (≈ 16.8 µg/mL) | 80 (≈ 33.6 µg/mL) | C#CCNC(=N)NCCCCCCCCN1CCCCCCCCNC(=N)NC1=O | – |
| 10 (≈ 3.98 µg/mL) | 10 (≈ 3.98 µg/mL) | 5 (≈ 1.99 µg/mL) | – | – | – | – | – | > 80 | – | – | 5 (≈ 1.99 µg/mL) | > 80 | > 80 | – | 20 (≈ 7.95 µg/mL) | 1.25 (≈ 0.497 µg/mL) | 40 (≈ 15.9 µg/mL) | > 80 | N=C(N)NCCCCCCCCN(CCCCCCCCNC(=N)N)C(=N)N | – |
| 20 (≈ 8.19 µg/mL) | 5 (≈ 2.05 µg/mL) | 20 (≈ 8.19 µg/mL) | – | – | – | – | – | 80 (≈ 32.8 µg/mL) | – | – | 10 (≈ 4.1 µg/mL) | 20 (≈ 8.19 µg/mL) | 5 (≈ 2.05 µg/mL) | – | 10 (≈ 4.1 µg/mL) | 5 (≈ 2.05 µg/mL) | 10 (≈ 4.1 µg/mL) | 20 (≈ 8.19 µg/mL) | N=C(N)NCCCCCCCCNCCCCCCCCNC(=N)NCC1CC1 | – |
